Assays:
Mus musculus [1] = organism: Mus musculus; assay: Serum estradiol level in nonestrus mouse BALB/c cell line; (n=3)
Mus musculus [2] = organism: Mus musculus; assay: Serum estradiol level in estrus estrogen receptor beta mouse; (n=3); format: functional, organism-based
Outline: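 Serum was collected and sent to an outside laboratory for radioimmunoassay using reagents intended for human serum. […] Results are in pg/mL as mean ± SD, with three samples per mouse.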

Level (Mus musculus [2]): 43.8 pg/mL
SMILES: C[C@]12CC[C@@H]3c4ccc(O)cc4CC[C@H]3[C@@H]1CC[C@@H]2O
Level (Mus musculus [1]): 28.7 pg/mL

Source: ChEMBL document CHEMBL1141109, “Synthesis of an estrogen receptor beta-selective radioligand: 5-[18F]fluoro-(2R,3S)-2,3-bis(4-hydroxyphenyl)pentanenitrile and comparison of in vivo distribution with 16alpha-[18F]fluoro-17beta-estradiol” (J Med Chem, 2005)
